Screening data: PubChem, several laboratories
M18AAP inhibitor: PfM18AAP enzyme inhibition. recombinant PfM18AAP, H-Glu-NHMec fluorogenic cleavage. inhibition, % at 7.35 µM. hit rate 1.2% among 290,000. AID 1822;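 active = inhibition above the campaign mean inhibition over all tested compounds plus 3 SD, cut at about 28% in these data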
UPR CHOP act: activators of apoptotic arm of unfolded protein response (CHOP); CHO-CHOP luciferase reporter, UPR activation, luminescence; percent of tunicamycin response over DMSO baseline; activation, % at 10 µM; hit rate 0.34% among 330,000; AID 449763;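 active = at 10 µM dose, activation of 40% or more, normalized to positive control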
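Assay system: CHO-CHOP cells, stable luciferase reporter of PERK-eIF2a-CHOP signalling / Buffer or medium: F12 plus 10% serum / Compound dosing: one dose, 10 µM in 0.5% DMSO / Times: 6 h compound treatment, 37 °C / Technique: luciferase luminescence / Read-out: % reporter activation, DMSO baseline versus tunicamycin full activation / Benchmarks: tunicamycin and DMSO controls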
p97 ATPase inh: inhibitors of human p97 ATPase; P55072; recombinant p97 ATPase, Kinase-Glo ATP luminescence, 3 h; inhibition, % at 8 µM; hit rate 0.42% among 220,000; AID 1481; in the data active = inhibition above about 15%
Target sequence (P55072 whole entry, looked up): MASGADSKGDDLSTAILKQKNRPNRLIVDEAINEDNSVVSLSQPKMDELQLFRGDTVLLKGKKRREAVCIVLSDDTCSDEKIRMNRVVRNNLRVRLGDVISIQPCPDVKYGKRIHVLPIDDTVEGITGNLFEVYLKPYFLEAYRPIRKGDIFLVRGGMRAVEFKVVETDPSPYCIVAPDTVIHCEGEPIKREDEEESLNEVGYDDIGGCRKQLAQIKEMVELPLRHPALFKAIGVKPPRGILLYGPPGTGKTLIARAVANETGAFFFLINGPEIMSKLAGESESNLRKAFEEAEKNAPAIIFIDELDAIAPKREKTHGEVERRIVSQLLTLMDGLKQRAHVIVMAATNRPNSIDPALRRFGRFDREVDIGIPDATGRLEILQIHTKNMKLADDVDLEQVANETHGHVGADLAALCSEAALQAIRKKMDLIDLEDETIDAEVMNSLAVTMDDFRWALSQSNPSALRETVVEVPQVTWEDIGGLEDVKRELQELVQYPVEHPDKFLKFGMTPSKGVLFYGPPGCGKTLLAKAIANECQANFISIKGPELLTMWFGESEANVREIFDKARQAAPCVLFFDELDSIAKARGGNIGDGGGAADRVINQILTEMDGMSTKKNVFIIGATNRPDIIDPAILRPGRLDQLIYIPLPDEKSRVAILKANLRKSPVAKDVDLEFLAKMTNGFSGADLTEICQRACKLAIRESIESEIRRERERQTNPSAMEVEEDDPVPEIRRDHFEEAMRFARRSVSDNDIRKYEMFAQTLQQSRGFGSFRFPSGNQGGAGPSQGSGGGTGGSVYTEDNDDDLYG
XBP1 UPR activ: activators of adaptive arm of unfolded protein response (XBP1); hit rate 0.33% among 330,000; activation, % at 20 µM; CHO-XBP1 luciferase reporter, IRE1-XBP1 UPR activation, luminescence; percent of tunicamycin response, DMSO as zero;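 active = versus positive control, 20 µM dose yields 30% or more activation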
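Assay system: IRE1-XBP1 luciferase reporter CHO line. Input: 1000 cells/well. Buffer or medium: F12 with 10% serum. Doses: 20 µM, 1% DMSO. Times: overnight seeding at 37 °C, 6 h compound treatment at 37 °C. Technique: Steady-Glo luciferase glow luminescence, 10 min after reagent addition.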
HCV NS3 hel inh: blocks Hepatitis C virus NS3 helicase unwinding; NS3 helicase DNA unwinding, Cy5 molecular beacon fluorescence; inhibition, % at 10.9 µM; hit rate 0.56% among 290,000;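 active = inhibition above the mean of all tested compounds plus 3 SD, set per campaign, cut at about 35% in these data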
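Material: hepatitis C virus NS3 helicase domain fragment enzyme; measured by: Cy5 fluorescence, 0 and 60 min reads; control set: DMSO and thioflavine S; incubation: 60 min unwinding reaction at 25 °C after ATP addition; read-out basis: % inhibition from 60/0 min fluorescence ratio, DMSO 0%, thioflavine S 100%; repeats: singlicate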
CHOP inhibitor: CHOP inhibition in unfolded protein response; hit rate 3.8% among 220,000; CHO-K1 CHOP-promoter luciferase, tunicamycin-induced, 15-18 h; AID 2732; inhibition, % at 10 µM;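 active = compounds that reduced the stress-induced luciferase reporter signal by more than about 70% of percent inhibition, limit read from the data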
p97 confirm: human p97 ATPase inhibition, confirmation. AID 1517. recombinant p97 ATPase, Kinase-Glo ATP luminescence. hit rate 44% among 760. shares compounds with p97 ATPase inh. inhibition, % at 8 µM;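 active = percent inhibition of p97 ATPase above a set limit, the primary screen's mean plus 3 SD, cut at about 15% in these data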
Numbers stand for hits; . = inactive; / = no result shown; ! = a repeat was not active. An excerpt weighted towards active compounds, which were near 4.5% of everything screened.

SMILES	M18AAP inhibitor	UPR CHOP act	p97 ATPase inh	XBP1 UPR activ	HCV NS3 hel inh	CHOP inhibitor	p97 confirm
CCc1cc(=O)oc2cc(C)cc(OC(C)C(=O)NCc3ccccn3)c12 (configuration not stated)	.	.	/	.	.	/	/
Cc1ccccc1N=C1NC(=O)/C(=C/c2cccn2C)S1	.	.	.	.	.	.	/
O=C(NC(=S)/C(=C1\CCCCCN1)[N+](=O)[O-])c1ccccc1	/	.	/	.	/	/	/
COc1ccc(S(=O)(=O)Nc2nccs2)cc1OC	.	.	17.1	.	.	.	.
COC(=O)COc1ccc(=O)n(-c2ccccc2)n1	.	.	17.6	.	.	.	.
CCC(CNc1cc(OC)cc2cccnc12)NC1CCCCC1 (configuration not stated)	.	/	24	/	.	.	.
Cc1cc(-c2csc(NC(=O)c3ccc(=O)[nH]c3)n2)c(C)n1Cc1ccco1	.	.	51	.	.	.	/
CC1CN(C(=O)COC(=O)CSc2ccc([N+](=O)[O-])cc2)CC(C)O1 (configuration not stated)	/	.	/	.	/	/	/
COc1ccc(/C(N)=N/OC(=O)CC2CCCCC2)cc1	.	.	/	.	.	/	/
COc1ccc2ccc3c(c2c1)N=C[C@]1(O3)N(C)c2ccccc2C1(C)C	.	.	23.6	.	.	.	.
CCN(CC)S(=O)(=O)c1cccc(C(=O)N/N=C(\C)c2ccc(O)cc2O)c1	.	.	21.7	.	.	.	22.4
Cc1cccc(OCC2CCCN(Cc3nc(C4CC4)no3)C2)c1 (configuration not stated)	.	.	.	.	.	.	/
C=CCn1c(=NC(=O)c2ccco2)sc2cc(C(=O)OCC)ccc21	.	.	.	.	.	84	/
O=C(O)CCN1C(=O)/C(=C\c2ccc(-c3nc4ccccc4s3)o2)SC1=S	.	.	.	.	.	74.2	/
CC1=NN(c2ccc(Cl)c(C(=O)O)c2)C(=O)C1	.	.	33.5	.	.	.	.
COc1ccc(/C=N/NC(=S)Nc2ccccc2)cc1COc1cccc(C)c1C	.	.	.	.	.	91.4	/
CN=c1scc(C)n1/N=C/c1cc(Br)c(O)c(Br)c1	.	.	.	.	.	.	/
C=C1C2(C(=O)Nc3nccs3)CCC(C2)C1(C)C (configuration not stated)	.	.	37.1	.	.	.	.
Nc1ccc(N2CCCCC2)c2nonc12	.	.	44	.	.	.	.
COc1cc(N/N=C(\C)c2ccc(N)cc2)nc(-c2ccccc2)n1	.	.	.	.	.	81	/
CC(=O)Nc1ccc(S(=O)(=O)N[C@@H](C)C(=O)N2CCN(c3ccccn3)CC2)cc1	/	.	/	.	/	/	/
Cn1c(C(=O)NN)cc2cc(Oc3ccccc3)ccc21	.	.	/	.	.	/	/
CCCCn1c(N)c(N(CC(C)C)C(=O)c2ccc([N+](=O)[O-])o2)c(=O)[nH]c1=O	/	.	/	.	/	/	/
CCOCCn1c(=NC(=O)c2cc(Cl)sc2Cl)sc2cc(S(N)(=O)=O)ccc21	.	.	.	.	.	90	/
COc1ccc(-c2cc(=O)oc3c(C)c(OC(C)C(=O)Nc4ccc(CN5CCOCC5)cc4)ccc23)cc1 (configuration not stated)	.	.	/	.	.	/	/
SMILES	M18AAP inhibitor	UPR CHOP act	p97 ATPase inh	XBP1 UPR activ	HCV NS3 hel inh	CHOP inhibitor	p97 confirm
Cc1ccc(S(=O)(=O)NCc2ccccc2)cc1C(=O)N(C)CC(=O)Nc1c(Cl)cccc1Cl	/	.	/	.	/	/	/
CCOC(=O)c1[nH]c2ccc(Br)cc2c1NC(=O)CCN1CCC(C)CC1	.	.	17	.	.	.	.
COC(=O)c1sc(-c2ccc(Cl)cc2)cc1NC(=O)/C=C/C(=O)O	.	.	17.6	.	.	.	17.8
CC(C)CCOc1ccc(/C=C2\CCn3c2nc2cc(C(=O)O)ccc2c3=O)cc1	.	/	.	/	.	89.6	/
COc1ccccc1NC1=C(Cl)C(=O)N(c2ccccc2)C1=O	.	.	17	.	.	.	27
O=C1CCCC/C1=C\Nc1ccc(O)cc1	.	.	21.2	.	.	.	.
CCCCn1c(N)c(N(CCOC)C(=O)c2cnc(C)cn2)c(=O)[nH]c1=O	/	.	/	.	/	/	/
CCCCOc1ccc([N+](=O)[O-])cc1C(=O)O	.	.	.	.	.	.	/
CC(=O)Nc1ccc(S(=O)(=O)NCc2cn3c(C)csc3n2)cc1	.	.	.	.	.	.	/
O=C(CCc1ccccc1)N1CCCC(Nc2ccc(F)cc2)C1 (configuration not stated)	.	.	/	.	.	/	/
CC(NC(=O)CC(c1ccccc1)c1cc(Cl)ccc1O)c1ccccc1 (configuration not stated)	.	/	15.3	/	.	.	.
CC1=NN(c2ccc(Cl)cc2)C(=O)C1C(c1cccc(O)c1)c1c(C)[nH]n(-c2ccc(Cl)cc2)c1=O (configuration not stated)	.	.	17.1	.	.	.	.
O=C(CCl)NNC(=O)c1c(O)c2ccccc2[nH]c1=O	.	.	20.7	.	.	.	32.0
C/C=C(\C)C(=O)O[C@H](c1cc2ccc(=O)oc2cc1OC)[C@@H](O)C(C)(C)O	/	.	/	.	/	/	/
Cc1nc(S/C(=C\c2ccc(-c3ccc(C(=O)O)c(Cl)c3)o2)C(=O)O)n[nH]1	.	/	53	/	.	.	44
O=C(NCc1cccc(Cl)c1)c1ccc2c(c1)OCCO2	.	.	/	.	.	/	/
C=CCc1ccccc1OCC(O)CN1CCN(Cc2ccc3c(c2)OCO3)CC1 (configuration not stated)	.	.	16!	.	.	.	.
Cc1[nH]c2ccccc2c1/C=N/n1cnnc1	.	.	.	.	.	.	/
COc1ccc(OC)c(-c2csc(NC(=O)CSCc3c(C)noc3C)n2)c1	/	.	/	.	/	/	/
Cc1cc(C)c(C(=O)N2CCCC(CNS(=O)(=O)N(C)C)C2)o1 (configuration not stated)	.	.	/	.	.	/	/
O=C(COc1ccc(-c2ccccc2)cc1)N/N=C/c1ccccc1Br	.	.	.	.	.	.	/
Cc1[nH]c2ccccc2c1C(=O)COC(=O)C1CC(=O)N(Cc2ccccc2)C1 (configuration not stated)	.	.	.	.	.	.	/
N#Cc1c(-c2ccco2)cc(-c2ccccc2)[nH]c1=O	.	.	22.4	.	.	.	.
C[C@H](NC(=O)C1CC(=O)N(c2ccc3c(c2)OCCO3)C1)C(=O)NCc1ccco1 (some centres not stated)	.	.	/	.	.	/	/
O=C(Nc1cccc2ccccc12)c1ccccc1	.	.	.	.	.	.	/
COc1ccc(Nc2nc(Cl)c(C=O)s2)cc1	.	.	.	.	.	.	/
Cn1c(C(=O)NCc2ccccn2)cc2c(=O)n(C)c3ccccc3c21	.	.	24.7	.	.	.	.
